According to ChEMBL document CHEMBL1155717, “Monoterpene glycosides and triterpene acids from Eriobotrya deflexa” (J Nat Prod, 2001):
Activity calls are given as the source filed them. The rule behind the calls is not given here.

Species on record: Homo sapiens
Experiment: Antiinflammatory activity in human PMNC assessed as inhibition of proliferation upto 10 uM
Type: functional

Q: Which Activity does the source give for `C=C[C@](C)(CCC=C(C)C)O[C@@H]1O[C@H](CO[C@@H]2O[C@@H](C)[C@H](OC(=O)/C=C\c3ccc(O)cc3)[C@@H](O[C@@H]3O[C@@H](C)[C@H](O)[C@@H](O)[C@H]3O)[C@H]2O)[C@@H](O)[C@H](O)[C@H]1O` here?
A: Its Activity is “inactive”.

Q: For `C=C[C@](C)(CCC=C(C)C)O[C@@H]1O[C@H](CO[C@@H]2O[C@@H](C)[C@H](OC(=O)/C=C/c3ccc(O)cc3)[C@@H](O[C@@H]3O[C@@H](C)[C@H](O)[C@@H](O)[C@H]3O)[C@H]2O)[C@@H](O)[C@H](O)[C@H]1O`, which Activity is on record?
A: The Activity was “inactive”.

System: not listed separately
Experiment: Antiinflammatory activity in human PMNC assessed as inhibition of proliferation
Type: functional
Outline: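 In vitro antiproliferation assay on human mononuclear cells (T lymphocytes, B lymphocytes and macrophages) isolated from peripheral blood. Compounds were tested at up to 100 µM, and activity was expressed as IC50.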

Q: For `C[C@@H]1CC[C@]2(C(=O)O)CC[C@]3(C)C(=CC[C@@H]4[C@@]5(C)[C@H](O)C(=O)[C@H](O)C(C)(C)[C@@H]5CC[C@]43C)[C@@H]2[C@]1(C)O`, which IC50 is on record?
A: Its IC50 is 32.5 µM.

Q: With `C[C@@H]1CC[C@]2(C(=O)O)CC[C@]3(C)C(=CC[C@@H]4[C@@]5(C)[C@H](O)[C@@H](O)C(=O)C(C)(C)[C@@H]5CC[C@]43C)[C@@H]2[C@]1(C)O` as the molecule, how does the IC50 read?
A: Its IC50 is 26.9 µM.

Q: For `C[C@@H]1CC[C@]2(C(=O)O)CC[C@]3(C)C(=CC[C@@H]4[C@@]5(C)C[C@@H](O)C(=O)C(C)(C)[C@@H]5CC[C@]43C)[C@@H]2[C@]1(C)O`, which IC50 is on record?
A: The IC50 was 40 µM.

Q: With `C[C@@H]1CC[C@]2(C(=O)O)CC[C@]3(C)C(=CC[C@@H]4[C@@]5(C)C[C@@H](O)[C@@H](O)C(C)(C)[C@@H]5CC[C@]43C)[C@@H]2[C@]1(C)O` [EUSCAPHIC ACID] as the molecule, how does the IC50 read?
A: Its IC50 is 28.8 µM.

Q: Which IC50 does the source give for `C[C@@H]1CC[C@]2(C(=O)O)CC[C@]3(C)C(=CC[C@@H]4[C@@]5(C)CC(=O)[C@H](O)C(C)(C)[C@@H]5CC[C@]43C)[C@@H]2[C@]1(C)O` here?
A: The IC50 was 38.1 µM.
